# Experimental data reported in ChEMBL document CHEMBL4732237, “Discovery of 4-alkoxy-2-aryl-6,7-dimethoxyquinolines as a new class of topoisomerase I inhibitors endowed with potent in vitro anticancer activity” (2021).
# Tests used:
# Format in all cases: functional
# OVCAR-8 = assay: Growth inhibition of human OVCAR-8 cells at 10 uM incubated for 48 hrs by sulforhodamine B assay relative to control; details: read-out: GI
# How it was run: (§1)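 NCI one-dose screen. Cells grown in RPMI 1640 with 5% FBS and 2 mM L-glutamine, plated and incubated 24 h at 37 °C, 5% CO2. DMSO-dissolved drug added, then 48 h further incubation. Adherent cells fixed with cold TCA, suspension cells fixed after settling. Stained with 0.4% SRB, absorbance read at 515 nm. Reported as percent growth relative to no-drug control and time-zero cell number.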
# EKVX [1] = assay: Growth inhibition of human EKVX cells at 10 uM incubated for 48 hrs by sulforhodamine B assay relative to control; details: read-out: GI
# How it was run: (§2)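 NCI-60 single-dose screen. Cells were grown in RPMI 1640 with 5% FBS and 2 mM L-glutamine and plated 24 h before drug addition. Compound was added at one concentration in DMSO-derived medium and incubated for 48 h at 37 °C in 5% CO2. Read-out was SRB protein stain at 515 nm. Result is percent growth versus the no-drug control and the time-zero cell count; values below 0 indicate lethality.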
# NCI-H226 = assay: Growth inhibition of human NCI-H226 cells at 10 uM incubated for 48 hrs by sulforhodamine B assay relative to control; details: read-out: GI; how it was run: as §1
# A498 = assay: Growth inhibition of human A498 cells at 10 uM incubated for 48 hrs by sulforhodamine B assay relative to control; details: read-out: GI
# How it was run: (§3)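 NCI one-dose screen across a 59-line panel. Cells were grown in RPMI 1640 with 5% FBS and 2 mM L-glutamine, plated and pre-incubated 24 h, then exposed to drug for 48 h at 37 °C, 5% CO2. Adherent cells were fixed with cold TCA (10% final), stained with 0.4% SRB in 1% acetic acid and read at 515 nm. Result is percent growth relative to no-drug control and time-zero cell count.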
# Malme-3M = assay: Growth inhibition of human Malme-3M cells at 10 uM incubated for 48 hrs by sulforhodamine B assay relative to control; details: read-out: GI; how it was run: as §1
# NCI-H522 = assay: Growth inhibition of human NCI-H522 cells at 10 uM incubated for 48 hrs by sulforhodamine B assay relative to control; details: read-out: GI; how it was run: as §1
# K562 = assay: Growth inhibition of human K562 cells at 10 uM incubated for 48 hrs by sulforhodamine B assay relative to control; details: read-out: GI; how it was run: as §2
# UO-31 = assay: Growth inhibition of human UO-31 cells at 10 uM incubated for 48 hrs by sulforhodamine B assay relative to control; details: read-out: GI; how it was run: as §3
# OVCAR-5 = assay: Growth inhibition of human OVCAR-5 cells at 10 uM incubated for 48 hrs by sulforhodamine B assay relative to control; details: read-out: GI; how it was run: as §1
# SK-MEL-5 = assay: Growth inhibition of human SK-MEL-5 cells at 10 uM incubated for 48 hrs by sulforhodamine B assay relative to control; details: read-out: GI; how it was run: as §1
# SNB-75 [2] = assay: Growth inhibition of human SNB-75 cells at 10 uM incubated for 48 hrs by sulforhodamine B assay relative to control; details: read-out: GI; how it was run: as §1
# SF-268 = assay: Growth inhibition of human SF-268 cells at 10 uM incubated for 48 hrs by sulforhodamine B assay relative to control; details: read-out: GI; how it was run: as §1
# SF-539 = assay: Growth inhibition of human SF-539 cells at 10 uM incubated for 48 hrs by sulforhodamine B assay relative to control; details: read-out: GI; how it was run: as §1
# MDA-MB-231 = assay: Growth inhibition of human MDA-MB-231 cells incubated for 48 hrs by sulforhodamine B assay
# How it was run: (§4)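 NCI five-dose screen covering 0.01–100 µM, prepared as 10-fold or ½-log dilutions from DMSO stock. Cells in RPMI 1640 with 5% FBS were exposed for 48 h at 37 °C after 24 h preincubation. Adherent cells were fixed with TCA (final 10%) and suspension cells were settled before fixing. Stain was SRB, read at 515 nm. GI50 = 50% reduction in net protein increase versus control, with Tz taken at drug addition.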
# SNB-75 [3] = assay: Growth inhibition of human SNB-75 cells incubated for 48 hrs by sulforhodamine B assay
# How it was run: (§5)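 NCI five-dose screen (0.01–100 µM; five concentrations plus control). Cells grown in RPMI 1640/5% FBS/2 mM L-glutamine and preincubated 24 h, with time-zero plates TCA-fixed. Drug exposure 48 h at 37 °C, followed by SRB protein staining and reading at 515 nm. GI50 is the concentration at [(Ti-Tz)/(C-Tz)]×100 = 50.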
# PC-3 = assay: Growth inhibition of human PC-3 cells incubated for 48 hrs by sulforhodamine B assay; how it was run: as §5
# HCT-116 = assay: Growth inhibition of human HCT-116 cells incubated for 48 hrs by sulforhodamine B assay; how it was run: as §4
# MDA-MB-468 = assay: Growth inhibition of human MDA-MB-468 cells incubated for 48 hrs by sulforhodamine B assay; how it was run: as §4
# NCI/ADR-RES = assay: Growth inhibition of human NCI/ADR-RES cells incubated for 48 hrs by sulforhodamine B assay; how it was run: as §5
# HCC 2998 = assay: Growth inhibition of human HCC 2998 cells incubated for 48 hrs by sulforhodamine B assay; how it was run: as §4
# A549 = assay: Growth inhibition of human A549 cells incubated for 48 hrs by sulforhodamine B assay; how it was run: as §4
# EKVX [4] = assay: Growth inhibition of human EKVX cells incubated for 48 hrs by sulforhodamine B assay; how it was run: as §4
# HOP-62 = assay: Growth inhibition of human HOP-62 cells incubated for 48 hrs by sulforhodamine B assay; how it was run: as §4
# U-251 = assay: Growth inhibition of human U-251 cells incubated for 48 hrs by sulforhodamine B assay
# How it was run: (§6)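 NCI five-dose assay, with drug stocks in DMSO diluted in medium to five concentrations (10-fold or ½-log series). Cells in RPMI 1640/5% FBS were pre-incubated 24 h, and time-zero plates were TCA-fixed at drug addition. After 48 h at 37 °C, cells were TCA-fixed, SRB-stained and read at 515 nm. GI50 is from [(Ti-Tz)/(C-Tz)]×100 = 50, TGI from Ti = Tz, and LC50 from [(Ti-Tz)/Tz]×100 = -50.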
# SW-620 = assay: Growth inhibition of human SW-620 cells incubated for 48 hrs by sulforhodamine B assay; how it was run: as §6
# MDA-MB-435 = assay: Growth inhibition of human MDA-MB-435 cells incubated for 48 hrs by sulforhodamine B assay; how it was run: as §4
Compound,inhibition of growth at 10 µM (OVCAR-8) [%],inhibition of growth at 10 µM (EKVX [1]) [%],inhibition of growth at 10 µM (NCI-H226) [%],inhibition of growth at 10 µM (A498) [%],inhibition of growth at 10 µM (Malme-3M) [%],inhibition of growth at 10 µM (NCI-H522) [%],inhibition of growth at 10 µM (K562) [%],inhibition of growth at 10 µM (UO-31) [%],inhibition of growth at 10 µM (OVCAR-5) [%],inhibition of growth at 10 µM (SK-MEL-5) [%],inhibition of growth at 10 µM (SNB-75 [2]) [%],inhibition of growth at 10 µM (SF-268) [%],inhibition of growth at 10 µM (SF-539) [%],further results
COc1cc2nc(-c3ccc(Cl)cc3)cc(OCCN3CCOCC3)c2cc1OC,3,3,3,3,3,3,3,3,3,3,3,3,3,
COc1cc2nc(-c3ccc(C(F)(F)F)cc3)cc(OCCCN3CCCCC3)c2cc1OC,,,,,,,,,,,,,,GI50 (MDA-MB-231): 536 nM; GI50 (SNB-75 [3]): 1960 nM; GI50 (PC-3): 1340 nM; GI50 (HCT-116): 429 nM; GI50 (MDA-MB-468): 1030 nM; GI50 (NCI/ADR-RES): 522 nM; GI50 (HCC 2998): 1280 nM; GI50 (A549): 722 nM; GI50 (EKVX [4]): 803 nM; GI50 (HOP-62): 947 nM; GI50 (U-251): 1100 nM; GI50 (SW-620): 2910 nM; GI50 (MDA-MB-435): 1230 nM
COc1cc2nc(-c3ccc(C(F)(F)F)cc3)cc(OCCCN3CCOCC3)c2cc1OC,,,,,,,,,,,,,,GI50 (MDA-MB-231): 498 nM; GI50 (SNB-75 [3]): 2460 nM; GI50 (PC-3): 2190 nM; GI50 (HCT-116): 583 nM; GI50 (MDA-MB-468): 1240 nM; GI50 (NCI/ADR-RES): 640 nM; GI50 (HCC 2998): 1410 nM; GI50 (A549): 1040 nM; GI50 (EKVX [4]): 1610 nM; GI50 (HOP-62): 1670 nM; GI50 (U-251): 1400 nM; GI50 (SW-620): 3510 nM; GI50 (MDA-MB-435): 1200 nM
COc1cc2nc(-c3ccc(C(F)(F)F)cc3)cc(OCCN3CCOCC3)c2cc1OC,13,13,13,13,13,13,13,13,13,13,13,13,13,
COc1cc2nc(-c3ccco3)cc(OCCCN3CCC(O)CC3)c2cc1OC,46,46,46,46,46,46,46,46,46,46,46,46,46,
COc1cc2nc(-c3ccc(Cl)cc3)cc(OCCN3CCCCC3)c2cc1OC,3,3,3,3,3,3,3,3,3,3,3,3,3,
COc1cc2nc(-c3cccs3)cc(OCCCN3CCC(O)CC3)c2cc1OC,20,20,20,20,20,20,20,20,20,20,20,20,20,
COc1cc2nc(-c3ccc(Cl)cc3)cc(OCCN3CCC(O)CC3)c2cc1OC,3,3,3,3,3,3,3,3,3,3,3,3,3,
COc1cc2nc(-c3ccc(C(F)(F)F)cc3)cc(OCCN3CCCCC3)c2cc1OC,13,13,13,13,13,13,13,13,13,13,13,13,13,
COc1cc2nc(-c3ccc(C(F)(F)F)cc3)cc(OCCN3CCCC3)c2cc1OC,13,13,13,13,13,13,13,13,13,13,13,13,13,
COc1cc2nc(-c3ccc(C(F)(F)F)cc3)cc(OCCN3CCC(O)CC3)c2cc1OC,13,13,13,13,13,13,13,13,13,13,13,13,13,
COc1cc2nc(-c3ccsc3)cc(OCCCN3CCC(O)CC3)c2cc1OC,32,32,32,32,32,32,32,32,32,32,32,32,32,
COc1cc2nc(-c3ccc(Cl)cc3)cc(OCCN3CCCC3)c2cc1OC,3,3,3,3,3,3,3,3,3,3,3,3,3,
